Data from ChEMBL document CHEMBL5321283, “Structure-Activity Relationships of the Antimicrobial Peptide Natural Product Apidaecin” (J Med Chem, 2023).
Converted amounts (≈) assume the structure as drawn. The source made the active and inactive calls. The rule behind the calls is not given here. *1 amine or outer side, *2 acyl side, *3 side chain or, on linkers, in order; H or OH if unused. Where a SMILES comes first, the peptide text is derived from it. [ ]: non-standard residue; d: D form. The star is where a group is joined. Orn(α-tetramethylguanidino) = CN(C)C(=N[C@@H](CCCN)C(=O)*)N(C)C; X1 = N=C(N)NCCC[C@H](NC(=S)[C@@H]1CCCN1[*:1])C(=O)[*:2]; X3 = O=C([C@@H]1CCCN1C(=S)[C@@H]1CCCN1[*:1])[*:2]; Phe(4-F) = N[C@@H](Cc1ccc(F)cc1)C(=O)O; Arg(Me) = CNC(=N)NCCC[C@H](N)C(=O)O; Hyp = O=C(O)[C@@H]1C[C@@H](O)CN1; Cha = N[C@@H](CC1CCCCC1)C(=O)O; NMeL = CN[C@@H](CC(C)C)C(=O)O

How the values were obtained:
Escherichia coli [1] = assay: Antibacterial activity against Escherichia coli BL21 assessed as bacterial growth inhibition by broth microdilution assay; type: functional
Escherichia coli [2] = assay: Potency index, ratio of Api-137 MIC to test compound MIC for antibacterial activity against Escherichia coli BL21 assessed as bacterial growth inhibition by broth microdilution assay; type: functional
Escherichia coli [3] = assay: Antibacterial activity against Escherichia coli BL21 harboring RF2 (Q280L) mutant assessed as bacterial growth inhibition by broth microdilution assay; type: functional
Escherichia coli [4] = assay: Antibacterial activity against Escherichia coli BL21 harboring sbmA mutant assessed as bacterial growth inhibition by broth microdilution assay; type: functional
Escherichia coli [5] = assay: Antibacterial activity against Escherichia coli BL21 harboring RF2 (R262C) mutant assessed as bacterial growth inhibition by broth microdilution assay; type: functional
[6] = Stability in human plasma assessed as parent compound remaining measured after 2 hrs; type: ADME, cell-free; conditions: read-out: Stability
Escherichia coli [7] = assay: Induction of stop-codon readthrough in Escherichia coli BL21 carrying pRXG (UGA) reporter incubated for 18 hrs by imaging analysis; type: functional
Summary of the method: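 Lawn spread on M9 agar with 0.2 mM IPTG and kanamycin, then dried. 2 μL drops of 0.2 mM peptide applied; 1 μL chloramphenicol (1 mg/mL) as negative control. ~18 h, 37 °C; RFP (Cy3) and GFP (Cy2) imaged.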

SMILES | MIC (Escherichia coli [1]) [µM] | Ratio (Escherichia coli [2]) | MIC (Escherichia coli [3]) [µM] | MIC (Escherichia coli [4]) [µM] | MIC (Escherichia coli [5]) [µM] | remaining at 2 h [6] [%] | Activity (Escherichia coli [7])
CC[C@H](C)[C@H](NC(=O)[C@H](Cc1ccc(O)cc1)NC(=O)[C@@H](NC(=O)[C@@H]1CCCN1C(=O)[C@H](CCCNC(=N)N)NC(=O)[C@H](CC(N)=O)NC(=O)[C@H](CC(N)=O)NC(=O)[C@H](CCCN)N=C(N(C)C)N(C)C)C(C)C)C(=O)N1CCC[C@H]1C(=O)N[C@@H](CCCNC(=N)N)C(=O)N1CCC[C@H]1C(=O)N[C@@H](CCCNC(=N)N)C(=O)N1CCC[C@H]1C(=O)N1CCC[C@H]1C(=O)N[C@@H](Cc1c[nH]cn1)C(=O)N1CCC[C@H]1C(=O)N[C@@H](CCCNC(=N)N)C(=O)N[C@@H](CC(C)C)C(=O)O ({Orn(α-tetramethylguanidino)}-NNRPVYIPRPRPPHPRL-OH) | 0.16 (≈ 0.367 µg/mL) | 1 | > 25 | > 25 | > 25 | ~80 | 
CC[C@H](C)[C@H](NC(=O)[C@H](Cc1ccc(O)cc1)NC(=O)[C@@H](NC(=O)[C@@H]1CCCN1C(=O)[C@H](CCCNC(=N)N)NC(=O)[C@H](CC(N)=O)NC(=O)[C@H](CC(N)=O)NC(=O)[C@H](CCCN)N=C(N(C)C)N(C)C)C(C)C)C(=O)N1CCC[C@H]1C(=O)N[C@@H](CCCNC(=N)N)C(=O)N1CCC[C@H]1C(=O)N[C@@H](CCCNC(=N)N)C(=O)N1CCC[C@H]1C(=O)N1CCC[C@H]1C(=O)N[C@@H](Cc1c[nH]cn1)C(=O)N1CCC[C@H]1C(=O)N[C@@H](CCCNC(=N)N)C(=O)N(C)[C@@H](CC(C)C)C(=O)O ({Orn(α-tetramethylguanidino)}-NNRPVYIPRPRPPHPR[NMeL]-OH) |  |  |  | > 25 | > 25 | ~80 | Active
CC[C@H](C)[C@H](NC(=O)[C@H](Cc1ccc(O)cc1)NC(=O)[C@@H](NC(=O)[C@@H]1CCCN1C(=O)[C@H](CCCNC(=N)N)NC(=O)[C@H](CC(N)=O)NC(=O)[C@H](CC(N)=O)NC(=O)[C@H](CCCN)N=C(N(C)C)N(C)C)C(C)C)C(=O)N1CCC[C@H]1C(=O)N[C@@H](CCCNC(=N)N)C(=O)N1CCC[C@H]1C(=O)N[C@@H](CCCNC(=N)N)C(=O)N1CCC[C@H]1C(=O)N1CCC[C@H]1C(=O)N[C@@H](Cc1c[nH]cn1)C(=O)N1CCC[C@H]1C(=O)N[C@@H](CCCNC(=N)NC)C(=O)N[C@@H](CC(C)C)C(=O)O ({Orn(α-tetramethylguanidino)}-NNRPVYIPRPRPPHP[Arg(Me)]L-OH) | 0.3 (≈ 0.692 µg/mL) | 1 | 25 (≈ 57.6 µg/mL) | > 25 | > 25 |  | Active
CC[C@H](C)[C@H](NC(=O)[C@H](Cc1ccc(O)cc1)NC(=O)[C@@H](NC(=O)[C@@H]1CCCN1C(=O)[C@H](CCCNC(=N)N)NC(=O)[C@H](CC(N)=O)NC(=O)[C@H](CC(N)=O)NC(=O)[C@H](CCCN)N=C(N(C)C)N(C)C)C(C)C)C(=O)N1CCC[C@H]1C(=O)N[C@@H](CCCNC(=N)N)C(=O)N1CCC[C@H]1C(=O)N[C@@H](CCCNC(=N)N)C(=O)N1C[C@H](O)C[C@H]1C(=O)N1CCC[C@H]1C(=O)N[C@@H](Cc1c[nH]cn1)C(=O)N1CCC[C@H]1C(=O)N[C@@H](CCCNC(=N)N)C(=O)N[C@@H](CC(C)C)C(=O)O ({Orn(α-tetramethylguanidino)}-NNRPVYIPRPR[Hyp]PHPRL-OH) | 0.16 (≈ 0.369 µg/mL) | 2 |  |  |  |  | 
CC[C@H](C)[C@H](NC(=O)[C@H](Cc1ccc(O)cc1)NC(=O)[C@@H](NC(=O)[C@@H]1CCCN1C(=O)[C@H](CCCNC(=N)N)NC(=O)[C@H](CC(N)=O)NC(=O)[C@H](CC(N)=O)NC(=O)[C@H](CCCN)N=C(N(C)C)N(C)C)C(C)C)C(=O)N1CCC[C@H]1C(=O)N[C@@H](CCCNC(=N)N)C(=O)N1CCC[C@H]1C(=O)N[C@@H](CCCNC(=N)N)C(=O)N1CCC[C@H]1C(=S)N1CCC[C@H]1C(=O)N[C@@H](Cc1c[nH]cn1)C(=O)N1CCC[C@H]1C(=O)N[C@@H](CCCNC(=N)N)C(=O)N[C@@H](CC(C)C)C(=O)O ({Orn(α-tetramethylguanidino)}-NNRPVYIPRPR[X3]HPRL-OH) | 0.62 (≈ 1.43 µg/mL) | 4 |  |  |  |  | 
CC[C@H](C)[C@H](NC(=O)[C@H](Cc1ccc(O)cc1)NC(=O)[C@@H](NC(=O)[C@@H]1CCCN1C(=O)[C@H](CCCNC(=N)N)NC(=O)[C@H](CC(N)=O)NC(=O)[C@H](CC(N)=O)NC(=O)[C@H](CCCN)N=C(N(C)C)N(C)C)C(C)C)C(=O)N1CCC[C@H]1C(=O)N[C@@H](CCCNC(=N)N)C(=O)N1C[C@H](O)C[C@H]1C(=O)N[C@@H](CCCNC(=N)N)C(=O)N1CCC[C@H]1C(=O)N1CCC[C@H]1C(=O)N[C@@H](Cc1c[nH]cn1)C(=O)N1CCC[C@H]1C(=O)N[C@@H](CCCNC(=N)N)C(=O)N[C@@H](CC(C)C)C(=O)O ({Orn(α-tetramethylguanidino)}-NNRPVYIPR[Hyp]RPPHPRL-OH) | 1.2 (≈ 2.77 µg/mL) | 4 |  |  |  |  | 
CC[C@H](C)[C@H](NC(=O)[C@H](Cc1ccc(O)cc1)NC(=O)[C@@H](NC(=O)[C@@H]1CCCN1C(=O)[C@H](CCCNC(=N)N)NC(=O)[C@H](CC(N)=O)NC(=O)[C@H](CC(N)=O)NC(=O)[C@H](CCCN)N=C(N(C)C)N(C)C)C(C)C)C(=O)N1CCC[C@H]1C(=O)N[C@@H](CCCNC(=N)N)C(=O)N1CCC[C@H]1C(=S)N[C@@H](CCCNC(=N)N)C(=O)N1CCC[C@H]1C(=O)N1CCC[C@H]1C(=O)N[C@@H](Cc1c[nH]cn1)C(=O)N1CCC[C@H]1C(=O)N[C@@H](CCCNC(=N)N)C(=O)N[C@@H](CC(C)C)C(=O)O ({Orn(α-tetramethylguanidino)}-NNRPVYIPR[X1]PPHPRL-OH) | 0.62 (≈ 1.43 µg/mL) | 4 |  |  |  |  | 
CC[C@H](C)[C@H](NC(=O)[C@H](Cc1ccc(O)cc1)NC(=O)[C@@H](NC(=O)[C@@H]1CCCN1C(=O)[C@H](CCCNC(=N)N)NC(=O)[C@H](CC(N)=O)NC(=O)[C@H](CC(N)=O)NC(=O)[C@H](CCCN)N=C(N(C)C)N(C)C)C(C)C)C(=O)N1C[C@H](O)C[C@H]1C(=O)N[C@@H](CCCNC(=N)N)C(=O)N1CCC[C@H]1C(=O)N[C@@H](CCCNC(=N)N)C(=O)N1CCC[C@H]1C(=O)N1CCC[C@H]1C(=O)N[C@@H](Cc1c[nH]cn1)C(=O)N1CCC[C@H]1C(=O)N[C@@H](CCCNC(=N)N)C(=O)N[C@@H](CC(C)C)C(=O)O ({Orn(α-tetramethylguanidino)}-NNRPVYI[Hyp]RPRPPHPRL-OH) | 0.08 (≈ 0.185 µg/mL) | 1 |  |  |  |  | 
CC[C@H](C)[C@H](NC(=O)[C@H](CC1CCCCC1)NC(=O)[C@@H](NC(=O)[C@@H]1CCCN1C(=O)[C@H](CCCNC(=N)N)NC(=O)[C@H](CC(N)=O)NC(=O)[C@H](CC(N)=O)NC(=O)[C@H](CCCN)N=C(N(C)C)N(C)C)C(C)C)C(=O)N1CCC[C@H]1C(=O)N[C@@H](CCCNC(=N)N)C(=O)N1CCC[C@H]1C(=O)N[C@@H](CCCNC(=N)N)C(=O)N1CCC[C@H]1C(=O)N1CCC[C@H]1C(=O)N[C@@H](Cc1c[nH]cn1)C(=O)N1CCC[C@H]1C(=O)N[C@@H](CCCNC(=N)N)C(=O)N[C@@H](CC(C)C)C(=O)O ({Orn(α-tetramethylguanidino)}-NNRPV[Cha]IPRPRPPHPRL-OH) | 0.75 (≈ 1.71 µg/mL) | 2 |  |  |  |  | 
CC[C@H](C)[C@H](NC(=O)[C@H](Cc1ccc(F)cc1)NC(=O)[C@@H](NC(=O)[C@@H]1CCCN1C(=O)[C@H](CCCNC(=N)N)NC(=O)[C@H](CC(N)=O)NC(=O)[C@H](CC(N)=O)NC(=O)[C@H](CCCN)N=C(N(C)C)N(C)C)C(C)C)C(=O)N1CCC[C@H]1C(=O)N[C@@H](CCCNC(=N)N)C(=O)N1CCC[C@H]1C(=O)N[C@@H](CCCNC(=N)N)C(=O)N1CCC[C@H]1C(=O)N1CCC[C@H]1C(=O)N[C@@H](Cc1c[nH]cn1)C(=O)N1CCC[C@H]1C(=O)N[C@@H](CCCNC(=N)N)C(=O)N[C@@H](CC(C)C)C(=O)O ({Orn(α-tetramethylguanidino)}-NNRPV[Phe(4-F)]IPRPRPPHPRL-OH) | 0.35 (≈ 0.803 µg/mL) | 1 |  |  |  |  | 
CC[C@H](C)[C@H](NC(=O)[C@H](Cc1ccc(O)cc1)NC(=O)[C@@H](NC(=O)[C@@H]1C[C@@H](O)CN1C(=O)[C@H](CCCNC(=N)N)NC(=O)[C@H](CC(N)=O)NC(=O)[C@H](CC(N)=O)NC(=O)[C@H](CCCN)N=C(N(C)C)N(C)C)C(C)C)C(=O)N1CCC[C@H]1C(=O)N[C@@H](CCCNC(=N)N)C(=O)N1CCC[C@H]1C(=O)N[C@@H](CCCNC(=N)N)C(=O)N1CCC[C@H]1C(=O)N1CCC[C@H]1C(=O)N[C@@H](Cc1c[nH]cn1)C(=O)N1CCC[C@H]1C(=O)N[C@@H](CCCNC(=N)N)C(=O)N[C@@H](CC(C)C)C(=O)O ({Orn(α-tetramethylguanidino)}-NNR[Hyp]VYIPRPRPPHPRL-OH) | 0.08 (≈ 0.185 µg/mL) | 1 |  |  |  |  | 
CC[C@H](C)[C@H](NC(=O)[C@H](Cc1ccc(F)cc1)NC(=O)[C@@H](NC(=O)[C@@H]1C[C@@H](O)CN1C(=O)[C@H](CCCNC(=N)N)NC(=O)[C@H](CC(N)=O)NC(=O)[C@H](CC(N)=O)NC(=O)[C@H](CCCN)N=C(N(C)C)N(C)C)C(C)C)C(=O)N1CCC[C@H]1C(=O)N[C@@H](CCCNC(=N)N)C(=O)N1CCC[C@H]1C(=O)N[C@@H](CCCNC(=N)N)C(=O)N1CCC[C@H]1C(=O)N1CCC[C@H]1C(=O)N[C@@H](Cc1c[nH]cn1)C(=O)N1CCC[C@H]1C(=O)N[C@@H](CCCNC(=N)NC)C(=O)N(C)[C@@H](CC(C)C)C(=O)O ({Orn(α-tetramethylguanidino)}-NNR[Hyp]V[Phe(4-F)]IPRPRPPHP[Arg(Me)][NMeL]-OH) |  |  |  | > 25 | 6.2 (≈ 14.5 µg/mL) | ~80 | Active
